Assay results from ChEMBL document CHEMBL1152300, “Ligand specificity of constitutive androstane receptor as probed by induced-fit docking and mutagenesis” (J Med Chem, 2008).
Each block holds one molecule with its values, some of them ahead of it.

Key:
[1] = target: Nuclear receptor subfamily 1 group I member 3 (Mus musculus, UniProt O35627, H213A); settings: HEK293, mouse
[2] = target: Nuclear receptor subfamily 1 group I member 3 (Mus musculus, UniProt O35627, Y336A); settings: HEK293, mouse, read-out: Activity
[3] = target: Nuclear receptor subfamily 1 group I member 3 (Mus musculus, UniProt O35627, S251L); assay: Effect on steroid receptor coactivator 1 binding to mouse CAR S251L mutant […] at 10 uM by yeast two-hybrid assay; type: cell-based; settings: read-out: Activity
Procedure, shortened: (§1)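 Yeast two-hybrid assay. Yeast co-expressing wild-type or mutant mouse CAR LBD and the SRC-1 partner were selected on SD plates lacking leucine and tryptophan. Random colonies were pooled and amplified, then treated with DMSO or test chemical for 3.5 h. β-galactosidase activity was normalized to cell density and set relative to wild-type mCAR + SRC-1 with DMSO (=100). Mean ± standard deviation of two determinations, each in triplicate.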

[4] = target: T1, Nuclear receptor subfamily 1 group I member 3 (Mus musculus, UniProt O35627, L353A); assay: Effect on steroid receptor coactivator 1 binding to mouse CAR L353A mutant […] at 10 uM by yeast two-hybrid assay; type: cell-based; settings: read-out: Activity
Procedure, shortened: as §1

[5] = target: T2, Nuclear receptor subfamily 1 group I member 3 (Mus musculus, UniProt O35627, N175A); settings: HEK293, mouse, read-out: Activity
[6] = target: T1, Nuclear receptor subfamily 1 group I member 3; assay: Decrease in nuclear co-repressor receptor binding to mouse CAR L353A mutant […] at 10 uM by yeast two-hybrid assay; type: cell-based; settings: read-out: Activity
Procedure, shortened: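 Yeast expressing wild-type or mutant mouse CAR LBD plus NCoR, selected on SD plates lacking leucine and tryptophan. Pooled colonies treated with DMSO or compound for 3.5 h. β-Galactosidase activity normalized to cell density. Reference is 10 µM androstenol (=100). Mean ± SD of two independent determinations, each in triplicate.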

[7] = target: T3, Nuclear receptor subfamily 1 group I member 3 (Mus musculus, UniProt O35627, L212A); assay: Decrease in nuclear co-repressor receptor binding to mouse CAR L212A mutant […] at 10 uM by yeast two-hybrid assay; type: cell-based; set-up: scale not given: the % may be the effect or the level left
[8] = target: T4, Nuclear receptor subfamily 1 group I member 3 (Mus musculus, UniProt O35627, T350A); assay: Decrease in nuclear co-repressor receptor binding to mouse CAR T350A mutant […] at 10 uM by yeast two-hybrid assay; type: cell-based; set-up: scale not given: the % may be the effect or the level left
[9] = target: T4, Nuclear receptor subfamily 1 group I member 3; settings: HEK293, mouse
[10] = target: T2, Nuclear receptor subfamily 1 group I member 3; assay: Enhancement of steroid receptor co-activator 1 binding to mouse CAR N175A mutant […] at 10 uM by yeast two-hybrid assay; type: cell-based
[11] = target: T5, Nuclear receptor subfamily 1 group I member 3 (Mus musculus, UniProt O35627, I252L); settings: HEK293, mouse, read-out: Activity
[12] = target: T6, Nuclear receptor subfamily 1 group I member 3 (Mus musculus, UniProt O35627, L253F); assay: Decrease in mouse CAR L253F mutant activation expressed in HEK293 cells at 10 uM by mammalian one-hybrid assay; type: cell-based; settings: read-out: Activity
Procedure, shortened: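 GAL4-DBD fused to mouse CAR LBD (residues 118-358), wild-type or point mutant, cotransfected with UASx4-tk-luc reporter and pCMVβ into HEK293 cells. Cells were exposed to final 1 µM, 2 µM or 10 µM test chemical, or 0.1% v/v DMSO, for 24 h after transfection. Luciferase was normalized to β-galactosidase and set against empty GAL4 vector (=1.0). Mean ± standard deviation, three independent experiments.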

[13] = target: T7, Nuclear receptor subfamily 1 group I member 3 (Mus musculus, UniProt O35627); assay: Enhancement of steroid receptor coactivator 1 binding to wild type mouse CAR expressed in HEK293 cells at 10 uM by yeast two-hybrid assay; settings: for fold induction at 10 µM: HEK293, mouse, read-out: FC
T7 sequence (O35627 whole entry): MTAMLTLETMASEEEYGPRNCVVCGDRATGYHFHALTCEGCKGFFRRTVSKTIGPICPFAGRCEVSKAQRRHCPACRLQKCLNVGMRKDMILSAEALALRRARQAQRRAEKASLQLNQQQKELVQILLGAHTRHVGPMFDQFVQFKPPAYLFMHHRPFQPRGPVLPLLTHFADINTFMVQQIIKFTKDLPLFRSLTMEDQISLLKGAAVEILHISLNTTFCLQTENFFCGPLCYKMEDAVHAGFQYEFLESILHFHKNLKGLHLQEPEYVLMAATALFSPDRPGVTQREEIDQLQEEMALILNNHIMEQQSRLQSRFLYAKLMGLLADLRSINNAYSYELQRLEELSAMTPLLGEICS

[14] = target: T6, Nuclear receptor subfamily 1 group I member 3; settings: HEK293, mouse
[15] = target: T8, Nuclear receptor subfamily 1 group I member 3 (Mus musculus, UniProt O35627, F171A); settings: HEK293, mouse
[16] = target: Nuclear receptor subfamily 1 group I member 3 (Mus musculus, UniProt O35627, T350M); settings: HEK293, mouse
[17] = target: T5, Nuclear receptor subfamily 1 group I member 3; assay: Enhancement of steroid receptor coactivator 1 binding to mouse CAR I252L mutant […] at 10 uM by yeast two-hybrid assay; type: cell-based
Procedure, shortened: (§2)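 Yeast two-hybrid: yeast expressing wild-type or mutant mouse CAR LBD plus SRC-1 or NCoR, selected on SD medium lacking Leu and Trp. Pooled colonies treated with DMSO or test chemical for 3.5 h. β-Galactosidase normalized to cell density. SRC-1 reference: wild-type + DMSO = 100. NCoR reference: 10 µM androstenol = 100. Mean ± SD, two independent determinations, each in triplicate.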

[18] = target: T7, Nuclear receptor subfamily 1 group I member 3; assay: Increase in nuclear co-repressor receptor binding to wild type mouse CAR expressed in […] cells at 2 uM by yeast two-hybrid assay; type: cell-based
Procedure, shortened: as §2

[19] = target: T7, Nuclear receptor subfamily 1 group I member 3; assay: Enhancement of steroid receptor coactivator 1 binding to wild type mouse CAR expressed in HEK293 cells at 2 uM by yeast two-hybrid assay; settings: hek293, 2 µM
[20] = target: T8, Nuclear receptor subfamily 1 group I member 3; assay: Activation of mouse CAR F171A mutant expressed in HEK293 cells at 10 uM by mammalian one-hybrid assay; type: cell-based; settings: hek293, 10 µM
[21] = target: T3, Nuclear receptor subfamily 1 group I member 3; assay: Activation of mouse CAR L212A mutant expressed in HEK293 cells at 10 uM by mammalian one-hybrid assay; type: cell-based; settings: hek293, 10 µM
[22] = target: T7, Nuclear receptor subfamily 1 group I member 3; assay: Enhancement of steroid receptor coactivator 1 binding to wild type mouse CAR expressed in HEK293 cells at 1 uM by yeast two-hybrid assay; settings: read-out: FC

T6 sequence (O35627 whole entry L253F, the tested form may be a part): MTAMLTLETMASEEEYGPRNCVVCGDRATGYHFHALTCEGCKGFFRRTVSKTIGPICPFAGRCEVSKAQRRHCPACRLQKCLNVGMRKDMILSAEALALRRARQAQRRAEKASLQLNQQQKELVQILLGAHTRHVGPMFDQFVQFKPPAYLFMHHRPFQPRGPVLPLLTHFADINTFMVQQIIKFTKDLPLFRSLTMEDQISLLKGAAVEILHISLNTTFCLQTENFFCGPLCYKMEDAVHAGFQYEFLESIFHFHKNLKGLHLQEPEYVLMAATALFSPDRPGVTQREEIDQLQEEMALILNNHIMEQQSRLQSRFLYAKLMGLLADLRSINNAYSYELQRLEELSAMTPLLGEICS
T4 sequence (O35627 whole entry T350A): as the sequence (O35627 whole entry L253F, the tested form may be a part) above, with F253L, T350A counted along it
T8 sequence (O35627 whole entry F171A): as the sequence (O35627 whole entry L253F, the tested form may be a part) above, with F171A, F253L counted along it
T1 sequence (O35627 whole entry L353A): as the sequence (O35627 whole entry L253F, the tested form may be a part) above, with F253L, L353A counted along it
T3 sequence (O35627 whole entry L212A): as the sequence (O35627 whole entry L253F, the tested form may be a part) above, with L212A, F253L counted along it
Chain of Nuclear receptor subfamily 1 group I member 3 (Mus musculus, UniProt O35627, H213A) (O35627 whole entry H213A): as the sequence (O35627 whole entry L253F, the tested form may be a part) above, with H213A, F253L counted along it
Chain of Nuclear receptor subfamily 1 group I member 3 (Mus musculus, UniProt O35627, T350M) (O35627 whole entry T350M): as the sequence (O35627 whole entry L253F, the tested form may be a part) above, with F253L, T350M counted along it
Chain of Nuclear receptor subfamily 1 group I member 3 (Mus musculus, UniProt O35627, S251L) (O35627 whole entry S251L, the tested form may be a part): as the sequence (O35627 whole entry L253F, the tested form may be a part) above, with S251L, F253L counted along it
Chain of Nuclear receptor subfamily 1 group I member 3 (Mus musculus, UniProt O35627, Y336A) (O35627 whole entry Y336A): as the sequence (O35627 whole entry L253F, the tested form may be a part) above, with F253L, Y336A counted along it
T2 sequence (O35627 whole entry N175A): as the sequence (O35627 whole entry L253F, the tested form may be a part) above, with N175A, F253L counted along it
T5 sequence (O35627 whole entry I252L): as the sequence (O35627 whole entry L253F, the tested form may be a part) above, with I252L, F253L counted along it

Structure (SMILES): C[C@]12CC[C@@H](O)C[C@@H]1CC[C@@H]1[C@@H]2CC[C@]2(C)C=CC[C@@H]12 [ANDROSTENOL]
activity at 10 µM [1]: < 50%
inhibition at 10 µM [2]: ≥ 50%
activity at 10 µM [3]: < 50%
activity at 10 µM [4]: < 50%
inhibition at 10 µM [5]: ≥ 50%
inhibition at 10 µM [6]: ≥ 50%
Activity [7]: >= 50%
Activity [8]: >= 50%
activity at 10 µM [9]: < 50%
Activity [10]: > 150%
inhibition at 10 µM [11]: < 50%
inhibition at 10 µM [12]: < 50%
Activity ([13]; mouse, hek293, 10 µM): Not Active
activity at 10 µM [14]: < 50%
activity at 10 µM [15]: < 50%
activity at 10 µM [16]: < 50%

Structure (SMILES): COc1ccc(C(c2ccc(OC)cc2)C(Cl)(Cl)Cl)cc1 [METHOXYCHLOR]
activity at 10 µM [1]: < 50%
inhibition at 10 µM [2]: ≥ 50%
activity at 10 µM [3]: < 50%
activity at 10 µM [4]: < 50%
Activity [17]: >= 50%
inhibition at 10 µM [5]: ≥ 50%
inhibition at 10 µM [6]: ≥ 50%
fold change (FC) [18]: 4
Activity [7]: >= 50%
Activity [8]: >= 50%
activity at 10 µM [9]: < 50%
inhibition at 10 µM [11]: 50%
FC [19]: 2.5
Activity [20]: < 50%
Activity [21]: 50%
fold induction at 1 µM [22]: 2.5
fold induction at 10 µM [13]: 2.5
activity at 10 µM [14]: < 50%
activity at 10 µM [15]: < 50%
activity at 10 µM [16]: < 50%

Structure (SMILES): Clc1cnc(Oc2ccc(Oc3ncc(Cl)cc3Cl)cc2)c(Cl)c1
FC [19]: 2.5
fold induction at 1 µM [22]: 2.5
fold induction at 10 µM [13]: 2.5

Continued, values first:

activity at 10 µM [1]: < 50%
inhibition at 10 µM [2]: ≥ 50%
activity at 10 µM [3]: < 50%
activity at 10 µM [4]: < 50%
Activity [17]: > 50%
inhibition at 10 µM [5]: ≥ 50%
inhibition at 10 µM [6]: ≥ 50%
fold change (FC) [18]: 4
Activity [7]: >= 50%
Activity [8]: >= 50%
activity at 10 µM [9]: < 50%
Activity [10]: > 150%
inhibition at 10 µM [11]: < 50%
FC [19]: 2.5
Activity [20]: > 100%
Activity [21]: < 50%
inhibition at 10 µM [12]: < 50%
fold induction at 1 µM [22]: 2.5
fold induction at 10 µM [13]: 2.5
activity at 10 µM [14]: < 50%
activity at 10 µM [15]: < 50%
Structure (SMILES): COc1ccccc1CC(CC(=O)Cc1ccccc1)OC (centres undefined)

fold change (FC) [18]: 4
FC [19]: 2.5
fold induction at 1 µM [22]: 2.5
fold induction at 10 µM [13]: 2.5
Structure (SMILES): Clc1ccccc1C(c1ccccc1)(c1ccccc1)n1ccnc1 [CLOTRIMAZOLE]

activity at 10 µM [1]: < 50%
inhibition at 10 µM [2]: ≥ 50%
activity at 10 µM [3]: < 50%
activity at 10 µM [4]: < 50%
Activity [17]: >= 50%
inhibition at 10 µM [5]: ≥ 50%
fold change (FC) [18]: 4
Activity [8]: >= 50%
activity at 10 µM [9]: < 50%
Activity [10]: >= 50%
inhibition at 10 µM [11]: 50%
FC [19]: 2.5
Activity [20]: > 100%
Activity [21]: 50%
inhibition at 10 µM [12]: < 50%
fold induction at 1 µM [22]: 2.5
fold induction at 10 µM [13]: 2.5
activity at 10 µM [14]: < 50%
activity at 10 µM [15]: < 50%
activity at 10 µM [16]: < 50%
Structure (SMILES): COc1ccc(C(=O)CCCc2ccccc2)cc1
